HCT116 PTEN-null: growth suppression of PTEN-null HCT116, primary screen, cell-based, CellTiter-Glo. HCT116 PTEN-null viability, 60 h; active compounds read low. viability, % at 10 µM. hit rate 1.2% among 140,000. AID 827, 2007;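 active = viability at or below a set limit, 4 SD under the median of all tested compounds, cut at about 3.7% in these data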;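 note: PTEN knockout HCT116 line with beta catenin targeted HCT116 as companion control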
HUVEC inhibit: inhibitors of HUVEC proliferation, primary screen, cell-based, 384-well; hit rate 1.1% among 86,000; viability, % at 10 µM (by protocol); CellTiter-Glo luminescence, 72 h; active compounds read low;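 active = viability at or below 30%; inactive = viability above 30%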
Fibroblast inh: antiproliferative effect on LL 47 fibroblasts – human, LL 47 cells, CellTiter-Glo luminescence, primary screen. hit rate 1.1% among 85,000. LL 47 human lung fibroblast viability, ATP luminescence; active compounds read low. viability, % at 10 µM;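 active = viability at or below 50% in the single dose screen; inactive = viability above 50%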;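 note: compound exposure lasted 72 h before the ATP readout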
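Material: human lung fibroblast line LL 47, low passage; Evaluation: viability percentage against median untreated-cell control; Buffer or medium: 15% FBS in IMEM; Incubation: 72 h compound exposure at 37 °C after overnight plating; Dosing: 0.1% DMSO in all compound wells; Measured by: CellTiter-Glo luminescence.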
Phagocyt inh: inhibitors of macrophage phagocytosis, primary screen, imaging, J774A.1 cells, IgG beads; AID 1029, 2008; J774A.1 macrophage IgG-bead phagocytosis; inhibition, % at 5 µM; hit rate 0.07% among 110,000;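 active = inhibition above the mean of the plate negative controls plus 5 SD, cut at about 13% in these data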;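 note: phagocytic index as fraction of beads internalized from green versus red external bead signal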
H69AR growth 86K: proliferation blockers of H69AR lung cancer cells, primary screen, cell-based, human, 86K library; viability, % at 10 µM; hit rate 6% among 85,000; H69AR lung tumor viability, ATP luminescence, 72 h; active compounds read low;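 active = viability at or below 40%; inactive = viability above 40%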;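 note: multidrug resistant small cell line overexpressing MRP-1 efflux transporter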
HCT116 bCat-KO: primary screen for growth suppressors in beta-catenin knockout HCT116 cells (colon tumor, human). viability, % at 10 µM. HCT116 beta-catenin knockout viability, CellTiter-Glo, 60 h; active compounds read low. hit rate 1.5% among 140,000;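 active = viability at or under a set limit, the compound median less 4 SD, cut at about 6% in these data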
Hits are given with their value. The full list was thinned out, with hits kept by preference.

For Cc1cc(C)nc(N2CCN(c3ncnc4c3cnn4Cc3ccc(Cl)cc3Cl)CC2)n1 the results were HUVEC inhibit inactive, Phagocyt inh inactive and H69AR growth 86K 32.
For CCOC(=O)c1ccccc1NC(=O)c1c(O)c2ccccc2n(CC)c1=O the results were HCT116 PTEN-null inactive, HUVEC inhibit inactive, Fibroblast inh inactive, Phagocyt inh inactive, H69AR growth 86K 40 and HCT116 bCat-KO inactive.
For Cc1csc(Sc2ccc([N+](=O)[O-])cc2C(=O)OCC(=O)NC2CCCC(C)C2C)n1 (centres undefined) the results were HCT116 PTEN-null inactive, HUVEC inhibit inactive, Fibroblast inh inactive, H69AR growth 86K 8.4 and HCT116 bCat-KO inactive.
For CCOc1ccc(OCC)c(NC(=O)C2CCCN(S(=O)(=O)c3c(C)noc3C)C2)c1 (centres undefined) the results were HCT116 PTEN-null inactive, HUVEC inhibit inactive, Fibroblast inh inactive, Phagocyt inh inactive, H69AR growth 86K 19.2 and HCT116 bCat-KO inactive.
`CCOC(=O)C1CCN(CC(O)COc2ccc(C(C)(C)CC)cc2)CC1` (centres undefined) gave HCT116 PTEN-null inactive, HUVEC inhibit inactive, Fibroblast inh inactive, Phagocyt inh inactive, H69AR growth 86K 26 and HCT116 bCat-KO inactive.
O=C1CN(C(=O)c2cc(Br)c(Br)s2)c2ccccc2N1 was read as HCT116 PTEN-null inactive, HUVEC inhibit inactive, Fibroblast inh inactive, Phagocyt inh inactive, H69AR growth 86K 15.9 and HCT116 bCat-KO inactive.
For Cc1ccc(NC(=O)COC(=O)c2cc(C)nc3ccccc23)c([N+](=O)[O-])c1 the results were HCT116 PTEN-null inactive, Phagocyt inh inactive and HCT116 bCat-KO inactive.
Screening COc1ccccc1NC(=O)c1ccc(-c2ccc(Br)cc2)o1 returned HCT116 PTEN-null inactive, HUVEC inhibit inactive, Fibroblast inh inactive, Phagocyt inh inactive, H69AR growth 86K 19.0 and HCT116 bCat-KO inactive.
Screening Cc1onc(-c2c(Cl)cccc2Cl)c1C(=O)N1CCCc2ccccc21 returned HCT116 PTEN-null inactive, HUVEC inhibit inactive, Fibroblast inh inactive, Phagocyt inh inactive, H69AR growth 86K 12 and HCT116 bCat-KO inactive.
`Cc1ccc(S(=O)(=O)N(C)C)cc1-n1c(SCC(=O)Nc2ccc(F)c(F)c2F)nc2ccccc2c1=O` gave HCT116 PTEN-null inactive, Phagocyt inh inactive and HCT116 bCat-KO inactive.
`COc1ccc(NS(=O)(=O)c2cc([N+](=O)[O-])ccc2N/N=C\c2c(C)[nH]c3ccccc23)cc1` gave HCT116 PTEN-null 3.8, Phagocyt inh inactive and HCT116 bCat-KO inactive.
For O=C(Nc1ccc(Cl)c(C(F)(F)F)c1)NC1CC2CCCC(C1)N2C1CC1 (centres undefined) the results were HUVEC inhibit 12.1, Fibroblast inh inactive and H69AR growth 86K 34.1.
`CC(C)(C)OC(=O)C1C(=O)CC(C)(O)C(C(=O)OC(C)(C)C)C1c1cccnc1` (centres undefined) gave HCT116 PTEN-null inactive, HUVEC inhibit inactive, Fibroblast inh inactive, Phagocyt inh inactive, H69AR growth 86K inactive and HCT116 bCat-KO inactive.
Screening Cc1ccc(Nc2ccc(S(=O)(=O)N3CCOCC3)cc2[N+](=O)[O-])c(C)c1 returned HCT116 PTEN-null inactive, Phagocyt inh inactive and HCT116 bCat-KO inactive.
For COC(=O)c1ccc(C(=O)OC)c(NC(=O)c2oc(C)nc2C)c1 the results were HUVEC inhibit inactive, Fibroblast inh inactive and H69AR growth 86K inactive.
CCS(=O)(=O)c1ccc(S(=O)(=O)CC)s1 was read as HCT116 PTEN-null inactive, HUVEC inhibit inactive, Fibroblast inh inactive, Phagocyt inh inactive, H69AR growth 86K inactive and HCT116 bCat-KO inactive.
For COCCn1c(=NC(=O)c2ccc(S(=O)(=O)N3CCc4ccccc4C3)cc2)sc2cc(S(N)(=O)=O)ccc21 the results were HCT116 PTEN-null inactive, Phagocyt inh inactive and HCT116 bCat-KO inactive.
Screening CCCOc1ccccc1C1CC(=O)NC2=C1C(=O)CCC2 (centres undefined) returned HCT116 PTEN-null inactive, HUVEC inhibit inactive, Fibroblast inh inactive, Phagocyt inh inactive, H69AR growth 86K inactive and HCT116 bCat-KO inactive.
For CC(=O)Nc1cccc(Oc2ncnc3scc(-c4ccc(C)cc4)c23)c1 the results were HCT116 PTEN-null inactive, Phagocyt inh inactive and HCT116 bCat-KO inactive.
`CCCCS(=O)(=O)/C=C\C=C/S(=O)(=O)CCCC` gave HCT116 PTEN-null 2.0, HUVEC inhibit 49.2, Fibroblast inh 2.5, Phagocyt inh inactive, H69AR growth 86K 1.0 and HCT116 bCat-KO 1.7.
Cc1cnn(-c2cc(N/N=C/c3ccccc3)ncn2)c1 was read as HCT116 PTEN-null inactive, Phagocyt inh inactive and HCT116 bCat-KO inactive.
`c1ccc(CNc2ncnc3c2cnn3Cc2ccccc2)cc1` gave HCT116 PTEN-null inactive, HUVEC inhibit inactive, Fibroblast inh inactive, H69AR growth 86K 26 and HCT116 bCat-KO inactive.
`CCn1nnc(-c2ccccc2NC(=O)C(F)(F)F)n1` gave HCT116 PTEN-null inactive, HUVEC inhibit inactive, Fibroblast inh inactive, Phagocyt inh inactive and HCT116 bCat-KO inactive.
For COc1ccc(Oc2ccc(/C=C/C(=O)c3ccc(O)cc3)cc2[N+](=O)[O-])cc1 the results were HCT116 PTEN-null 1.3, Phagocyt inh inactive and HCT116 bCat-KO 1.4.
CCSc1nc2ccccc2n1C(=O)/C=C/c1ccc(OC)c(OC)c1 was read as HCT116 PTEN-null inactive, Phagocyt inh inactive and HCT116 bCat-KO 5.4.
`COC(=O)Cc1c(O)ccn(Cc2cccc3ccccc23)c1=O` gave HCT116 PTEN-null inactive and HCT116 bCat-KO inactive.
O=C(N/N=C/c1ccc2c(c1)OCO2)c1sc2cc(Cl)ccc2c1Cl was read as HCT116 PTEN-null 2.1 and HCT116 bCat-KO inactive.
For O=c1oc2ccccc2cc1-c1csc(Nc2nc3c(F)cccc3s2)n1 the results were HCT116 PTEN-null 2.5, Phagocyt inh inactive and HCT116 bCat-KO 5.1.
For COc1cc(C(=O)N2CCCc3ccccc32)cc(OC)c1OC the results were HCT116 PTEN-null inactive, HUVEC inhibit inactive, Fibroblast inh inactive, H69AR growth 86K 25.0 and HCT116 bCat-KO inactive.
Screening Cc1ccc(CNC(=O)c2ccccc2NC(=O)CSc2nnnn2C)cc1 returned HCT116 PTEN-null inactive, Phagocyt inh inactive and HCT116 bCat-KO inactive.
Screening CC1CCN(CCOc2ccc(Cl)c(Cl)c2)CC1 returned HCT116 PTEN-null inactive, Phagocyt inh inactive and HCT116 bCat-KO inactive.
Screening CCOc1ccc(C2C=C(c3ccc(C)cc3)Nc3ncnn32)cc1 (centres undefined) returned HCT116 PTEN-null inactive, HUVEC inhibit inactive, Fibroblast inh inactive, Phagocyt inh inactive, H69AR growth 86K inactive and HCT116 bCat-KO inactive.

Screens deposited in PubChem BioAssay by several laboratories.
